Assay outcomes: PubChem, several laboratories
Compounds with a hit are over-represented: about 2.7% of the library has one in this group of screens.
Rev-erbA mod: Rev-erb alpha (human) modulation; activity, % at 10 µM; Rev-erbα–FITC-DNA binding, fluorescence polarization, 90 min; P20393; 0.79% of 370,000 active;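 active = activity above about 14%, limit read from the data; passing the limit was not always enough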
Target sequence (P20393 whole entry, looked up): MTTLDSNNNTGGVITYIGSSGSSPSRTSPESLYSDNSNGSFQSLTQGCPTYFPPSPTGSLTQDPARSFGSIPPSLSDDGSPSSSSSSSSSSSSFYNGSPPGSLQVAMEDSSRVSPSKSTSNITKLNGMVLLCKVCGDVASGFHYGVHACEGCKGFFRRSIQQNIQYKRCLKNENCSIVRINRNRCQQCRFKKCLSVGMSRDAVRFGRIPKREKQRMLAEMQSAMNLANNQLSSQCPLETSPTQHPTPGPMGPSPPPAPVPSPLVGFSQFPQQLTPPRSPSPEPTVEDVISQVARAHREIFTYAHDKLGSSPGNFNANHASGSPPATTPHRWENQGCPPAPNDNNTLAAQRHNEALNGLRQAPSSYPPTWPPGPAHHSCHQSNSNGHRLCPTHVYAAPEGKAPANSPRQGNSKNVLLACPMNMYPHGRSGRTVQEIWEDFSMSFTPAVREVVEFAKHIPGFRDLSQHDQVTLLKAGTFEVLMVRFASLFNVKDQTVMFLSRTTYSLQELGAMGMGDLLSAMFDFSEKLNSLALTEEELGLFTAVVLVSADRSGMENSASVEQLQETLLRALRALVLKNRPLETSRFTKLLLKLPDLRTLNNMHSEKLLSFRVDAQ
PG9 binder: binds the HIV-1 gp120 antibody PG9. 0.43% of 360,000 active. inhibition, % at 6.7 µM. AID 624416. TR-FRET gp120-PG9 antibody binding; in the data active = inhibition above about 8.5%
MC4R ag barr: human MC4R agonism via beta-arrestin; P32245; U2OS MC4R beta-arrestin complementation, luminescence; percent of melanotan II response, DMSO zero; activation, % at 8.9 µM; 0.98% of 360,000 active;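 active = activation above a per-plate cutoff, the mean activation of sample wells on that plate plus 3 SD, cut at about 8% in these data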
MC4R antagonist: blocks human MC4R cAMP signaling; 0.48% of 360,000 active; P32245; inhibition, % at 6.5 µM; MC4R-expressing cells, MTII-stimulated cAMP, LANCE TR-FRET;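 active = inhibition above its plate's cutoff, the mean of tested wells on that plate plus 3 SD, cut at about 29% in these data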
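System: U2OS cells stably expressing human melanocortin 4 receptor (MC4R). Reagent: Melanotan II challenge after compound preincubation. Doses: 6.5 µM. Times: 30-min compound, 1-h challenge, 1-h detection, room temperature. Measured by: TR-FRET with Eu-cAMP and labeled anti-cAMP, 671 nm. Replicates: singlicate.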
NR2E3 ag-1: activates human NR2E3 receptor. CHO-S Gal4-NCOR/VP16-NR2E3 two-hybrid, luciferase. AID 602229. inhibition of corepressor binding, % at 3.98 µM. Q9Y5X4. 0.35% of 360,000 active;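 active = inhibition above the mean of all tested compounds plus 3 SD, cut at about 70% in these data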;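 also: higher means lower luciferase signal from less NR2E3 corepressor binding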
NR2E3 ag-2: activates human photoreceptor nuclear receptor NR2E3. GST-NR2E3/biotin-RetCOR TR-FRET, 1536-well. inhibition of corepressor binding, % at 4.78 µM. 0.12% of 320,000 active. AID 2300;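 active = percent inhibition above the cutoff of mean plus 3 SD of all tested compounds, set per screening campaign, cut at about 20% in these data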
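Test system – NR2E3–RetCOR corepressor complex · Quantity – NR2E3 fusion 1.35 nM · Buffer or medium – Tris pH 7.5 · Incubation – Compound–protein incubation for 5 h at 4 °C · Technique – TR-FRET, Eu(K)-anti-GST donor, streptavidin-D2 acceptor, ex 340, em 617/671 nm · Evaluation – percent inhibition of 671/617 nm emission ratio versus biotin and DMSO controls · Plate – 1536-well format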
NR2E3 ag confirm: confirmation of human NR2E3 agonists | AID 624378 | CHO-S mammalian two-hybrid NR2E3-NCOR, luciferase luminescence | inhibition, % at 3.98 µM | 51% of 2,300 active | shares compounds with NR2E3 ag-1;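 active = average inhibition above a cutoff equal to the mean inhibition of all tested compounds plus one SD, cut at about 70% in these data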
VP16 counter: reduces GAL4-VP16 reporter signal in NR2E3 counterscreen. shares compounds with NR2E3 ag-1. CHO-S GAL4-VP16 luciferase reporter, luminescence. inhibition, % at 3.98 µM. 29% of 2,300 active. AID 624379;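 active = mean inhibition above a cutoff equal to the average over all tested compounds plus one standard deviation, cut at about 70% in these data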;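 also: luciferase from a UAS reporter driven by GAL4-VP16 transactivation; higher means less reporter light so more repression of VP16 activity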
Each line names hits and unclear results; the compound was inactive in the other large screens (follow-up assays come after a bar, where shown).

CC(=O)N1CCc2cc(S(=O)(=O)NC3CCCc4ccccc43)ccc21 (centres undefined)	none | NR2E3 ag confirm inactive | VP16 counter inactive
Cc1ccc(N2CC(C(=O)Nc3nccs3)CC2=O)cc1Cl (centres undefined)	none | NR2E3 ag confirm inactive | VP16 counter inactive
COC(=O)C1=CN(c2ccc(F)cc2)C(N)=C(C#N)C1c1cccc(F)c1 (centres undefined)	none (no result: MC4R ag barr, MC4R antagonist, NR2E3 ag-1, NR2E3 ag-2)
COc1ccc(CNc2ncnc3sccc23)cc1	NR2E3 ag-1 93.6 | NR2E3 ag confirm 81.6 | VP16 counter inactive
O=C(Nc1cccc(C(F)(F)F)c1)N1CCC(c2nc(-c3ccc(F)cc3)no2)CC1	none | NR2E3 ag confirm inactive | VP16 counter inactive
COc1ccc2[nH]c3c(NCc4ccco4)ncnc3c2c1	none (no result: Rev-erbA mod, PG9 binder, MC4R ag barr, MC4R antagonist, NR2E3 ag-1)
CC(=O)c1ccc(S(=O)(=O)N2CCN(c3ccnc4cc(Cl)ccc34)CC2)cc1	none (no result: NR2E3 ag-2) | NR2E3 ag confirm inactive | VP16 counter inactive
COc1ccc(CCC(=O)Nc2cccc(S(=O)(=O)N3CCCCCC3)c2)cc1OC	none
Cc1cc(C(=O)C(C)OC(=O)c2ccc(NC(=O)CC#N)cc2)c(C)n1-c1ccccc1 (centres undefined)	none | NR2E3 ag confirm inactive | VP16 counter inactive
Cc1nc(NCCc2ccccc2)c2oc3ccccc3c2n1	NR2E3 ag-1 72 | NR2E3 ag confirm 91 | VP16 counter 76
O=C(NC1CCN(C(=O)N2c3ccccc3Sc3ccccc32)CC1)c1ccccc1F	none
C[C@H](CO)N1C[C@H](C)[C@@H](CN(C)C(=O)Nc2ccc3c(c2)OCCO3)OCc2cnnn2CCCC1=O	none (no result: NR2E3 ag-2) | NR2E3 ag confirm inactive | VP16 counter inactive
COc1ccc(OC)c([N+](=O)[O-])c1C(N)=O	none
FC(F)(F)c1cnc(NNC(=S)Nc2ccc(Cl)cc2)c(Cl)c1	NR2E3 ag-1 70 | NR2E3 ag confirm 94 | VP16 counter 77
O=C(CCN1C(=O)COc2ccccc21)N1CCN(c2ccccn2)CC1	none (no result: Rev-erbA mod)
COc1ccc(NS(=O)(=O)c2ccc(NC(=O)C3CC3)cc2)cc1	none | NR2E3 ag confirm inactive | VP16 counter inactive
O=C(O)c1ccc2c(c1)C(=O)N(CCc1c[nH]c3ccccc13)C2=O	none (no result: NR2E3 ag-2)
O=C(NCCSc1c[nH]c2ccccc12)c1ccc2c(c1)OCO2	none
C=CCN1C(=O)S/C(=C/c2ccc(Sc3nc4ccccc4[nH]3)o2)C1=O	none | NR2E3 ag confirm 81.2 | VP16 counter inactive
O=C(Nc1ccc(Cc2ccncc2)cc1)c1ccc(S(=O)(=O)N2CCOCC2)cc1	none | NR2E3 ag confirm inactive | VP16 counter inactive
CCCCNC(=O)C1c2ccccc2OCC(=O)N1Cc1ccco1 (centres undefined)	none (no result: MC4R ag barr, MC4R antagonist, NR2E3 ag-2)
CN(C(=O)c1ccc(NC(=O)Cc2cccc(NC(=O)C3CCN(C(=O)C4CC4)CC3)c2)cc1)C1CCCC1	none
Cc1cc(Nc2cccc(Cl)c2)nc(NCc2ccccc2)n1	NR2E3 ag-1 93.1 | NR2E3 ag confirm 95.6 | VP16 counter 76.1
O=c1/c(=C/c2ccccc2)sc2nnc(-c3cccs3)n12	none
CN1CCN(C(c2cccnc2)c2ccc3cccnc3c2O)CC1 (centres undefined)	none (no result: Rev-erbA mod, PG9 binder)
COc1ccc(Cn2cc3c(-c4ccc(F)cc4)nnc-3c3cc(OC)c(OC)cc32)cc1	none
COc1ccc(F)cc1C(=O)C1CCCN(C(=O)c2ccccc2N(C)C)C1 (centres undefined)	none
Cc1cnc(NC(=O)Cc2ccc(Br)cc2)s1	none | NR2E3 ag confirm 91 | VP16 counter inactive
CC(C)(C)c1ccc(-n2ncc3c2CCCC3NC(=O)CN2CCOC2=O)cc1 (centres undefined)	none | NR2E3 ag confirm inactive | VP16 counter inactive
COc1ccc(CCNC(=O)c2nnn(-c3ccc4c(c3)OCCO4)c2N)cc1OC	none (no result: Rev-erbA mod) | NR2E3 ag confirm inactive | VP16 counter inactive
Cc1cc(C)c(CN2CCN(C(=O)Cn3cnc4c(OCc5ccccc5)ncnc43)CC2)c(C)c1	NR2E3 ag-1 71 (no result: NR2E3 ag-2) | NR2E3 ag confirm inactive | VP16 counter inactive
O=c1[nH][nH]c(-c2ccccc2)c1C=Nc1ccc(OC(F)(F)F)cc1	none | NR2E3 ag confirm inactive | VP16 counter inactive
COc1ccc(CN(C)C(C#Cc2ccccc2)Cc2ccccc2)c(OC)c1 (centres undefined)	none (no result: PG9 binder, MC4R ag barr, MC4R antagonist, NR2E3 ag-1, NR2E3 ag-2)
COc1ccccc1OCc1nnc(SCC(=O)NCc2ccco2)n1-c1ccccc1	none
NC(=O)C1CCN(C(=O)CCCCCn2c(=O)[nH]c3ccsc3c2=O)CC1	none
Cc1cc(C(=O)CSc2nc(N)cc(=O)[nH]2)ccc1F	none
O=S(=O)(c1ccc(NC(=S)N/N=C/c2cccc(Oc3ccccc3)c2)cc1)N1CCOCC1	none
Cn1c(-c2ccccc2)c(C(=O)CCl)c2ccccc21	MC4R ag barr 12.5 (no result: NR2E3 ag-2) | NR2E3 ag confirm inactive | VP16 counter inactive
O=C(CNc1cccc(S(=O)(=O)N2CCOCC2)c1)Nc1ccc(C(F)(F)F)cc1	none | NR2E3 ag confirm inactive | VP16 counter inactive
O=C(NNc1ccnc2cc(Cl)ccc12)C1CCCCC1	none | NR2E3 ag confirm 97.3 | VP16 counter 86.5
COC(=O)c1cc(CSc2nc3ccccc3c(=O)n2C)oc1C	NR2E3 ag-1 86.7 | NR2E3 ag confirm 82.9 | VP16 counter 71.3
CCN(CC)S(=O)(=O)c1cc(NC(=O)CNc2cccc(S(=O)(=O)N3CCCC3)c2)ccc1C	none (no result: Rev-erbA mod, PG9 binder) | NR2E3 ag confirm inactive | VP16 counter inactive
O=C(COc1ccccc1-c1ccccc1)NN=C1CCCC1	none | NR2E3 ag confirm inactive | VP16 counter inactive
N#CC(C(=S)Nc1ccccc1)c1nc2ccccc2[nH]1 (centres undefined)	NR2E3 ag-1 78 | NR2E3 ag confirm inactive | VP16 counter inactive
O=[N+]([O-])c1ccc(C(O)CN2CCOCC2)cc1 (centres undefined)	none
Cc1ccc(N=Cc2sc(O)c3ccccc23)cc1	none
Cc1sc2nc(CN3CCOCC3)[nH]c(=O)c2c1-c1ccccc1	none
COc1cc(CC(=O)Nc2nc(C)cs2)cc(OC)c1OC	none
CC(=O)Nc1ccc(C(=O)OCC(=O)/C(C#N)=C(\C)N)cc1	none
C=CCC(=O)N(CC)CC1CCCN(CCc2cccc(F)c2)C1 (centres undefined)	none (no result: NR2E3 ag-2)
Cc1ccc(NS(=O)(=O)c2ccc(C(=O)N3CCN(c4ccccn4)CC3)cc2)cc1	none | NR2E3 ag confirm inactive | VP16 counter inactive
COc1cccc(CN(C)C(=O)c2ccc(NS(=O)(=O)c3ccc(F)cc3)cc2)c1OC	none
CCOC(=O)CN(C(=O)CSc1nnc(-c2ccncc2)n1CCCOC)c1ccccc1	none
